# Screens: PubChem, several laboratories
# In the library only some 1.7% were active in any assay of this set; here they are far more common.
# SR-BI DiI-HDL act: activators of SR-BI mediated HDL lipid uptake | CHO ldlA[mSR-BI] cells, DiI-HDL uptake fluorescence, 3 h; 100 = double the neutral-control signal | 320,000 compounds, 0.096% hits | activation, % at 12.5 µM | AID 504775;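 active means mean replicate activation of at least 60% and every replicate at or above 60%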;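 further: 0% = median plate neutral-control signal and 100% = twice that signal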
#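 System: LDL receptor-deficient CHO ldlA cells overexpressing murine SR-BI | Timing: 3 h uptake period with compound, 37 °C | Medium: HEPES-buffered (25 mM, pH 7.4) F12 plus 0.5% BSA | Dosing: Single-point compound dose | Signal: Bottom-read fluorescence, 550/595 nm | Read-out: Retained DiI signal reflecting DiI-HDL uptake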
# V-ATPase pH: regulators of yeast V-ATPase proton transport; S. cerevisiae, pHLuorin cytosolic pH fluorescence; 350,000 compounds, 0.37% hits; response, % at 10 µM; in the data active means response mostly above about 7.3%, no sharp cut-off; inactive means mostly below about 5.4%; further: actives read high
# Vif inh: blocks HIV Vif function | HEK293T cells, Vif self-association by quenched fluorescence, imaging, 24 h | inhibition, % at 7.49 µM | 340,000 compounds, 0.35% hits | AID 602346; in the data active means inhibition above about 50%, passing the limit was not always enough
# NTR1 agonist: agonists of human neurotensin receptor NTR1 | activation, % at 20 µM | NTR1-U2OS beta-arrestin-GFP spot imaging, agonist mode | 330,000 compounds, 0.17% hits;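 active means activation at or above 40% of the spot to cytoplasm intensity ratio, with at least 20 cells analyzed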;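 further: 0% = DMSO without peptide and 100% = 100 nM NTR1 peptide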
# Target sequence (P30989 whole entry, looked up): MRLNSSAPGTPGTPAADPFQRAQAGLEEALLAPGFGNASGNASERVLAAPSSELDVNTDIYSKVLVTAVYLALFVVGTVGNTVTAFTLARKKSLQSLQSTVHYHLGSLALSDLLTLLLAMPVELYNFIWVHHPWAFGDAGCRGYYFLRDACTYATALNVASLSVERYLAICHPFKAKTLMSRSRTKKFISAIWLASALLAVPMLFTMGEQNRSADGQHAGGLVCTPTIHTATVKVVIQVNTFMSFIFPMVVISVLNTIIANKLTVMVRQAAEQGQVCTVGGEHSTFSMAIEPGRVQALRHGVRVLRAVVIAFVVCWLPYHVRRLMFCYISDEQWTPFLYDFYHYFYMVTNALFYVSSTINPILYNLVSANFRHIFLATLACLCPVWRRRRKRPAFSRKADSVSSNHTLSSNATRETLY
# SR-BI DiI inh: mouse SR-BI HDL lipid transfer inhibition; Q61009; ldlA[mSR-BI] CHO cells, DiI-HDL uptake fluorescence, 3 h; inhibition, % at 12.5 µM; 320,000 compounds, 0.96% hits; AID 488896;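 active means mean replicate inhibition of at least 70% and a set share of replicates each scoring 70 or more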;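 further: 0% = median of neutral control wells and 100% = median of positive control wells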
# CaV13 ICDI inh: Primary screen for inhibitors of IQ motif and Ca2+-dependent inactivation inhibitor domain binding in CACNA1D, Förster resonance energy transfer in living cells, …; HEK cells, CFP/YFP FRET ICDI-IQ, plate reader, 10 min; percent FRET-ratio fall versus neutral wells; 340,000 compounds, 0.098% hits; inhibition, % at 12.3 µM;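 active means mean replicate inhibition of at least 30% and at least 1% of replicates passing that level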;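 further: 0% = median of the neutral control wells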
# Starred values were filed as active, the others as inactive; ? = inconclusive; nt = no result given.
SMILES,SR-BI DiI-HDL act,V-ATPase pH,Vif inh,NTR1 agonist,SR-BI DiI inh,CaV13 ICDI inh
CCc1nc2ccccc2c(C(=O)OCC(=O)Nc2ccc(S(=O)(=O)N3CCOCC3)cc2)c1C,-26,0,-17,11,26,-1
C[C@@H]1CN([C@H](C)CO)C(=O)Cc2cc(NC(=O)Nc3ccccc3)ccc2O[C@@H]1CN(C)C(=O)Nc1ccc2c(c1)OCO2,3,2,4,0,-3,-12
COCCNC(=O)c1nn2c(C(F)(F)F)cc(-c3ccccc3)nc2c1Cl,-26,3,106*,0,26,-5
O=[N+]([O-])c1cccc(-c2nc(-c3ccccc3)c(-c3cccs3)[nH]2)c1,nt,-2,-9,14,nt,-5
CC[n+]1c(/C=C/N(C)c2ccccc2)n(-c2ccccc2)c2ccc(-c3nc4ccccc4s3)cc21,-78,-3,?,9,78*,nt
Cc1ccccc1OCC(=O)OCC(=O)NC1CCCCCC1,24,-1,2,1,-24,nt
COc1ccc(C2CC(c3c(O)cc(C)oc3=O)=NCCS2)c(OC)c1 (stereo not given),-30,-1,?,0,78*,nt
COc1ccccc1CC(=O)N1CCN(c2ccccc2F)CC1,21,-4,-4,1,-21,-5
COc1ccc(-c2csc3nc(C)nc(N4CCN(c5ccc(C(C)=O)cc5)CC4)c23)cc1OC,-5,1,-4,9,5,-2
Cc1cccc(NC(=O)C(=O)NNC(=O)c2ccc(C(C)(C)C)cc2)c1,11,1,-7,0,-11,-4
O=[N+]([O-])c1ccc(O)c(/C=N/Nc2nc3ccccc3[nH]2)c1,-87,-4,1,0,87*,-16
N#C/C(=C\Nc1ccc2cn[nH]c2c1)c1nc(-c2ccc(Cl)cc2)cs1,-72,0,-4,4,?,-5
CCOc1ccc(NC(=O)CSc2nc(C)cc(C)n2)cc1,-3,2,2,0,3,-10
COc1ccc(-c2cc(C(F)(F)F)nc(S(=O)(=O)CCCC(=O)Nc3cc(C)on3)n2)cc1OC,8,1,89*,nt,-8,-3
CN=C1SC(CC(=O)Nc2ccccc2F)C(=O)N1/N=C/c1ccc(O)c(OC)c1 (stereo not given),-74,0,-2,0,74*,-5
Cc1cccc(C)c1NC(=O)COC(=O)c1ccccc1Nc1ccccc1,-82,0,12,1,82*,-5
CCOC(=O)c1ccc2c(c1)n(CC)c(/C=C/N(C)c1ccccc1)[n+]2CC,-1,-3,0,3,1,-5
CCc1ccc(CCC(=O)Nc2nnc(C)s2)o1,20,0,55*,-1,-20,-8
COc1ccc2nc(C)cc(N/N=C/c3cccc(OC)c3O)c2c1,11,2,-8,41*,-11,-3
COc1cc2c(cc1[N+](=O)[O-])-c1ccc([N+](=O)[O-])cc1C2=NNC(N)=S,nt,-1,-3,nt,nt,nt
Nc1cc(=O)[nH]c(=O)n1CC1CC1,34,-3,3,3,-34,-5
COCCNC(=O)[C@H]1C[C@@H]1[C@H](NP(=O)(c1ccccc1)c1ccccc1)c1ccccc1,-5,2,6,14,5,nt
CCOc1ccccc1N(CC(=O)NCC1CCCO1)C(=O)CCC(=O)Nc1nccs1 (stereo not given),nt,0,61*,0,nt,-4
O=C(c1ccco1)N1CCN(Cc2nnnn2C2CCCCC2)CC1,0,0,5,1,0,-4
CCn1c(Cn2nnc(-c3ccccc3)n2)nnc1SCC(=O)Nc1cccc(C)c1C,-76,2,2,2,76*,nt
SMILES,SR-BI DiI-HDL act,V-ATPase pH,Vif inh,NTR1 agonist,SR-BI DiI inh,CaV13 ICDI inh
CCCCn1c(Oc2ccc(C(=O)OC)cc2)nc2c1c(=O)n(C)c(=O)n2C,-92,-2,-3,5,92*,nt
CCCC(=O)Nc1nc(C)c(-c2csc(Nc3cc(OC)ccc3OC)n2)s1,-94,2,0,16,94*,-7
COC(=O)c1cccc(NC(=S)NCCC2=CCCCC2)c1,-62,-3,55*,3,62,nt
COc1ccccc1NC(=O)c1ccccc1NC(=O)c1ccccn1,-38,1,51*,0,38,nt
CCCN1CCc2c(sc(NC(=O)C3CCN(S(=O)(=O)c4cccs4)CC3)c2C(N)=O)C1,21,5,-1,2,-21,34*
CCOC(=O)CCc1c(C)nc(SCc2ccc(C(=O)O)cc2)c(C#N)c1C,-11,1,0,-1,11,3
